Experimental findings from ChEMBL document CHEMBL4024770, “Augmentation of Anticancer Drug Efficacy in Murine Hepatocellular Carcinoma Cells by a Peripherally Acting Competitive N-Methyl-d-aspartate (NMDA) Receptor Antagonist” (J Med Chem, 2017) are described below.

SMILES strings stand for the structures.

Data set [1] has as its system Brain. As to the kind of experiment: AUC (0 to 240 mins) in mouse brain at 10 mg/kg, ip administered as bolus dose by LC-MS/MS analysis. The conditions noted are these: in vivo, 4 h. Further details: dose 10 mg/kg, time < 4 hr, route intraperitoneal. Format: ADME, organism-based. A digest of the protocol: (§1)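 Adult male mice (25 ± 5 g) given a single 10 mg/kg i.p. bolus, prepared as a 5.0 mM solution in 0.9% NaCl. Animals were decapitated at five time points between 10 and 240 min. Plasma was precipitated with acetonitrile containing internal standard. Brain and liver were homogenized in water (1:3) and precipitated the same way. Analysis by LC-MS/MS, with AUC0–240, Cmax, tmax, t½β and liver/plasma ratio derived from the concentration-time data.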

For data set [2], the system named is Brain. As to the kind of experiment: Tmax in mouse brain at 10 mg/kg, ip administered as bolus dose by LC-MS/MS analysis. Format: ADME, organism-based. To be noted: in vivo. A digest of the protocol: as §1
The subject of data set [3] is Brain. As to the kind of experiment: Cmax in mouse brain at 10 mg/kg, ip administered as bolus dose measured at 30 mins by LC-MS/MS analysis. The conditions noted are these: in vivo, 0.5 h. Further details: dose 10 mg/kg, route intraperitoneal. Format: ADME, organism-based. The procedure, abridged: as §1
Data set [4] is filed under the species Mus musculus. In words: Antagonist activity at NMDA receptor in Nras driven p53 deficient mouse HCC cell membranes assessed as Abcb1 protein expression levels at 10 uM by […] analysis relative to control. On the set-up: scale not given: the % may be the effect or the level left. The procedure, abridged:
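Mouse Nras-driven p53−/− HCC cells in DMEM with 10% FBS, exposed 48 h with or without 10 μM antagonist, washed, pelleted and snap-frozen. Crude membrane fraction isolated. 50 μg protein reduced, alkylated, precipitated, then Lys-C digested (3 h, rt) and trypsin digested (1:100, 37°C, 16 h). One unique peptide per transporter quantified by multiplexed SRM/MRM LC-MS/MS against stable isotope-labelled standards. Unpaired two-tailed t-test versus control, n=4.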

For data set [5], the system named is Brain. As to the kind of experiment: Drug uptake in mouse brain at 10 mg/kg, ip administered as bolus dose measured at 60 mins by LC-MS/MS analysis. Format: ADME, organism-based. To be noted: in vivo, 1 h. A digest of the protocol:
as §1

Another data set relates to Plasma. As to the kind of experiment: Cmax in mouse plasma at 10 mg/kg, ip administered as bolus dose by LC-MS/MS analysis. Format: ADME, organism-based. On the set-up: dose 10 mg/kg, route intraperitoneal. The conditions noted are these: in vivo. The procedure, abridged: as §1
For data set [6], the species on record is Mus musculus. In words: Antagonist activity at NMDA receptor in Nras driven p53 deficient mouse HCC cell membranes assessed as potentiation of 5 uM sorafenib-mediated antiproliferative activity by measuring cell viability at 100 uM after 72 hrs by resazurin assay (reference value: […] +/- […]%). Background: The colour change of resazurin is a common sign of viable cells or microbes.

One may read the Tmax as the time from dosing to the highest level. As to `Cl.O=C(O)c1cc([C@H]2CCN[C@@H]2C(=O)O)ccc1Cl`, the AUC in the data set with Brain [1] was 13 nmol·min/g. Further, the Tmax in the data set on Brain [2] stood at 30 min. Further, the Cmax is listed as 0.3 nmol/g in the data set with Brain [3] and 43.4 nmol/g with Plasma. The Activity was found to be 39% in the data set filed under Mus musculus [4] and 35% in the data set filed under Mus musculus [6]. In the data set with Brain [5], the Drug uptake is 0.1 nmol/g.
